MPTP inh: permeability transition pore inhibition. inhibition, % at 10 µM. hit rate 1.4% among 360,000. AID 602449. isolated mouse mitochondria, Ca2+ swelling absorbance, 30 min;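 active means inhibition of 50% or more, scaled per plate between neutral and stimulator controls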;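 further: 0% = DMSO wells given calcium and 100% = 1 mM EGTA wells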
UPR XBP1 act: adaptive UPR (XBP1) activation | activation, % at 20 µM | CHO-XBP1 luciferase reporter, IRE1-XBP1 UPR activation, luminescence; percent of tunicamycin response, DMSO as zero | AID 463104 | hit rate 0.33% among 330,000;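 active means versus positive control, 20 µM dose yields 30% or more activation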;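 further: 100% = tunicamycin at 10 µg/mL and 0% = DMSO only wells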
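Material: CHO cell line with stable XBP1 luciferase reporter; buffer or medium: F12 medium containing 10% fetal bovine serum; compound: single point, 20 µM final compound, 1% DMSO; incubation: 6 h treatment, 37 °C; measured by: glow luminescence from Steady-Glo reagent; evaluation: activation, % of tunicamycin; control set: tunicamycin high, DMSO low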
CHOP UPR activ: activators of apoptotic arm of unfolded protein response (CHOP); CHO-CHOP luciferase reporter, UPR activation, luminescence; percent of tunicamycin response over DMSO baseline; activation, % at 10 µM; hit rate 0.34% among 330,000; AID 449763;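 active means at 10 µM dose, activation of 40% or more, normalized to positive control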;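 further: 100% = tunicamycin at 10 µg/mL and 0% = DMSO alone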
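Dosing – one dose, 10 µM in 0.5% DMSO · System – CHO-CHOP cells, stable luciferase reporter of PERK-eIF2a-CHOP signalling · Input – 500 cells/well · Control set – tunicamycin 10 µg/mL final as positive, DMSO-only wells as negative · Timing – 6 h compound treatment, 37 °C · Measure – % activation vs tunicamycin · Technique – luminescence read with Steady-Glo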
CHOP inh: CHOP inhibition in unfolded protein response. CHO-K1 CHOP-promoter luciferase, tunicamycin-induced, 15-18 h. hit rate 3.8% among 220,000. inhibition, % at 10 µM. AID 2732;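 active means compounds that reduced the stress-induced luciferase reporter signal by more than about 70% of percent inhibition, limit read from the data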;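 further: 0% = tunicamycin plus vehicle and 100% = wells without tunicamycin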
aDG glyco act: alpha-DG glycosylation activation | activation, % at 10 µM | Pro5-aDG cells, alpha-DG glycosylation AlphaScreen (IIH6); 0% Pro5, 100% B10-LARGE cell signal | AID 624168 | hit rate 0.22% among 360,000;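 active means activation of at least 8% versus controls, or a plate z-score of at least 8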;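 further: Pro5 are CHO cells carrying HIG-tagged alpha-DG that lacks glycosylation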
GRIN3A LBD mod: modulates the human NR3A ligand-binding domain | NR3A LBD differential scanning fluorimetry, Tm shift; 0% = protein alone, 100% = glycine-bound protein | Tm shift relative to glycine control, % at 25 µM | hit rate 2.5% among 340,000 | AID 1259313;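 active means melting temperature shift of at least 10% of the positive control shift, at one fixed dose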
MPTP counter: membrane potential counter-screen of mitochondrial pore inhibitors. isolated mitochondria, Rhodamine 123 fluorescence. hit rate 78% among 5,000. inhibition, % at 10 µM. shares compounds with MPTP inh. AID 624504; in the data active means inhibition above about 22%;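 further: 0% = DMSO vehicle and 100% = positive control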
* marks the source's active call; other numbers are inactive results. This is a sample that favours compounds with a hit; in the whole collection about 5.6% have one here.

How did Cc1ccc(CNC(=O)CCc2cn(C)c3ccccc23)cc1 do in these assays?
MPTP inh: 0.5; UPR XBP1 act: -2.6; CHOP UPR activ: 0.9; aDG glyco act: 0.0; GRIN3A LBD mod: -0.4

How did Cc1cc(=O)n(C)c(=O)n1CCCCCCOc1cccc([N+](=O)[O-])c1 do in these assays?
MPTP inh: 57.1*; UPR XBP1 act: -1.8; CHOP UPR activ: -1.1; CHOP inh: 22.2; aDG glyco act: 1.2; GRIN3A LBD mod: -2.1; MPTP counter: 20.5*

How did Cc1cc(Cl)ccc1NC(=S)NCCc1ccc(Cl)cc1 do in these assays?
MPTP inh: 87.5*; UPR XBP1 act: -7.2; CHOP UPR activ: 0.8; aDG glyco act: 0.1; GRIN3A LBD mod: 2.0; MPTP counter: 80.6*

Results for CC1CC(C)CN(C(=O)/C(=C\c2ccccc2)c2ccccc2)C1 (stereo unspecified) ?
MPTP inh: -0.4; UPR XBP1 act: -1.7; CHOP UPR activ: 1.2; CHOP inh: 68.2; aDG glyco act: 0.0; GRIN3A LBD mod: -2.4

Results for COc1cc(NC(=O)CCc2c(C)noc2C)c(Cl)cc1C(=O)O ?
MPTP inh: -0.4; UPR XBP1 act: -2.3; CHOP UPR activ: -1.6; aDG glyco act: 0.0; GRIN3A LBD mod: 0.9

How did O=C(Cc1ccc([N+](=O)[O-])cc1)N/N=C/c1ccccc1F do in these assays?
MPTP inh: 1.1; UPR XBP1 act: -1.8; CHOP UPR activ: -0.2; aDG glyco act: 0.4; GRIN3A LBD mod: 2.0

How did Cc1nc2c(-c3ccc(Cl)cc3)c(C)[nH]n2c(=O)c1Cc1ccccc1 do in these assays?
MPTP inh: 68.9*; UPR XBP1 act: -0.8; CHOP UPR activ: 11.1; CHOP inh: 35.8; aDG glyco act: 12.1*; GRIN3A LBD mod: -1.8; MPTP counter: 91.0*

Results for CC(/C=N/NC(=O)CSc1nc(C)cc(C)n1)=C\c1ccccc1 ?
MPTP inh: 50.5*; UPR XBP1 act: -2.0; CHOP UPR activ: 3.6; CHOP inh: 36.6; aDG glyco act: 0.7; GRIN3A LBD mod: -0.4; MPTP counter: 52.6*

Results for C[n+]1cccc(C(=O)NNC(=O)C23CC4CC(CC(C4)C2)C3)c1 ?
MPTP inh: -1.3; UPR XBP1 act: -0.2; CHOP UPR activ: -0.2; CHOP inh: 8.9; aDG glyco act: -0.4; GRIN3A LBD mod: -1.3

What do the screens show for `CC(=O)c1c(C)[nH]c(C(=O)Nc2ccc(Cl)c(S(=O)(=O)N3CCOCC3)c2)c1C`?
MPTP inh: 63.5*; UPR XBP1 act: -1.2; CHOP UPR activ: 0.9; CHOP inh: 0.3; aDG glyco act: -0.2; GRIN3A LBD mod: -5.7; MPTP counter: 79.8*

What do the screens show for `CCN(c1cccc(C)c1)S(=O)(=O)c1cccc2nsnc12`?
MPTP inh: -0.9; UPR XBP1 act: -3.3; CHOP UPR activ: 0.7; CHOP inh: 10.3; aDG glyco act: -0.1; GRIN3A LBD mod: -1.4

Results for COc1ccc(OC)c(CN(CCN2CCOCC2)C(=O)Nc2cccc(Cl)c2)c1 ?
MPTP inh: 0.0; UPR XBP1 act: 0.3; CHOP UPR activ: -1.1; CHOP inh: 14.2; aDG glyco act: 0.2; GRIN3A LBD mod: 0.5

How did CCCCSCc1nc2nc(Cl)c(Cl)nc2[nH]1 do in these assays?
MPTP inh: 71.8*; aDG glyco act: 0.5; MPTP counter: 82.8*

How did CCCCC(=O)N1C/C=C\C(c2ccc(OC)cc2)N(Cc2ccc(F)cc2)C(=O)[C@H]1Cc1ccccc1 (stereo partly specified) do in these assays?
MPTP inh: 0.2; UPR XBP1 act: -5.2; CHOP UPR activ: 3.7; CHOP inh: 13.1; aDG glyco act: 0.3; GRIN3A LBD mod: -2.1

Results for CCN(CC)S(=O)(=O)c1cccc(NC(=O)COC(=O)c2[nH]c(C)c(C(C)=O)c2C)c1 ?
MPTP inh: 85.7*; aDG glyco act: 4.4; MPTP counter: 88.2*

Screening results from PubChem.
